Test results published in ChEMBL document CHEMBL4138242, “Synthesis and antibacterial evaluation of novel cationic chalcone derivatives possessing broad spectrum antibacterial activity” (Eur J Med Chem, 2018).
Activity calls are given as the source filed them. The rule behind the calls is not given here.

Test system: Klebsiella pneumoniae
Assay: Antibacterial activity against drug-resistant carbapenemase producing Klebsiella pneumoniae clinical isolate KP-14-3 after 16 to 20 hrs by broth microdilution method
Format: functional
Procedure, shortened: (§1)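 CLSI broth microdilution in Mueller-Hinton broth. A 4-6 h culture was diluted to about 10⁶ CFU/mL and mixed 1:1 with compound dilutions prepared at 256 to 0.5 µg/mL from aqueous stocks. Plates were incubated at 37 °C for 16-20 h and read visually for MIC. Each concentration was run in duplicate, and the experiment was repeated at least twice. Vancomycin and meropenem were comparators.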

SMILES | MIC
CCCCCCCC[N+](C)(C)CC(=O)Nc1ccc(C(=O)/C=C/c2ccc(F)cc2)cc1.[Cl-] | 8 µg/mL

Test system: Escherichia coli
Assay: Antibacterial activity against drug-resistant NDM1 producing Escherichia coli clinical isolate EC-13-49 after 16 to 20 hrs by broth microdilution method
Format: functional
Procedure, shortened: as §1

SMILES | MIC
CCCCCCCC[N+](C)(C)CC(=O)Nc1ccc(C(=O)/C=C/c2ccc(F)cc2)cc1.[Cl-] | 4 µg/mL

Test system: Escherichia coli
Assay: Induction of cytoplasmic membrane depolarization in Escherichia coli ATCC 25922 at 10 to 20 ug/ml measured every 2 mins for 12 mins by DiSC35 dye-based fluorescence assay
Format: functional, organism-based
Procedure, shortened: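 Mid-log cells (~10⁸ CFU/mL) were suspended in PBS (S. aureus) or HEPES/glucose/KCl with EDTA (E. coli). They were preloaded with DiSC3(5) for 30 min (S. aureus) or 40 min (E. coli), and baseline fluorescence was read for 8 min. Compound was added to 20 µg/mL final, and fluorescence (ex 622/em 670 nm) was read every 2 min for 12 min. Water served as control.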

SMILES | Activity
CCCCCCCC[N+](C)(C)CC(=O)Nc1ccc(C(=O)/C=C/c2ccc(F)cc2)cc1.[Cl-] | Active

Test system: Staphylococcus aureus
Assay: Antibacterial activity against methicillin-resistant Staphylococcus aureus clinical isolate 0906202 after 16 to 20 hrs by broth microdilution method
Format: functional
Procedure, shortened: as §1

SMILES | MIC
CCCCCCCC[N+](C)(C)CC(=O)Nc1ccc(C(=O)/C=C/c2ccc(F)cc2)cc1.[Cl-] | 4 µg/mL

Test system: Staphylococcus aureus
Assay: Antibacterial activity against methicillin-resistant Staphylococcus aureus clinical isolate 1105183 cono7 after 16 to 20 hrs by broth microdilution method
Format: functional
Procedure, shortened: as §1

SMILES | MIC
CCCCCCCC[N+](C)(C)CC(=O)Nc1ccc(C(=O)/C=C/c2ccc(F)cc2)cc1.[Cl-] | 1 µg/mL

Test system: Escherichia coli
Assay: Antibacterial activity against drug-resistant NDM1 producing Escherichia coli clinical isolate CF-13-61 after 16 to 20 hrs by broth microdilution method
Format: functional
Procedure, shortened: as §1

SMILES | MIC
CCCCCCCC[N+](C)(C)CC(=O)Nc1ccc(C(=O)/C=C/c2ccc(F)cc2)cc1.[Cl-] | 16 µg/mL

Test system: Escherichia coli
Assay: Induction of inner membrane permeabilization in Escherichia coli ATCC 25922 at 10 to 20 ug/ml measured every 2 mins for 12 mins by propidium iodide staining-based fluorescence assay
Format: functional, organism-based
Procedure, shortened: (§2)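 Mid-log cells (~10⁸ CFU/mL) were suspended in PBS (S. aureus) or HEPES/glucose/KCl (E. coli). They were preincubated with propidium iodide for 30 min (S. aureus) or 40 min (E. coli), and baseline fluorescence was read for 8 min. Compound was added to 20 µg/mL final, and fluorescence (ex 535/em 617 nm) was read every 2 min for 12 min.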

SMILES | Activity
CCCCCCCC[N+](C)(C)CC(=O)Nc1ccc(C(=O)/C=C/c2ccc(F)cc2)cc1.[Cl-] | Active

Test system: Klebsiella pneumoniae
Assay: Antibacterial activity against drug-resistant carbapenemase producing Klebsiella pneumoniae clinical isolate KP-14-18 after 16 to 20 hrs by broth microdilution method
Format: functional
Procedure, shortened: as §1

SMILES | MIC
CCCCCCCC[N+](C)(C)CC(=O)Nc1ccc(C(=O)/C=C/c2ccc(F)cc2)cc1.[Cl-] | 8 µg/mL

Test system: Klebsiella pneumoniae
Assay: Antibacterial activity against drug-resistant carbapenemase producing Klebsiella pneumoniae clinical isolate KP-14-8 after 16 to 20 hrs by broth microdilution method
Format: functional
Procedure, shortened: as §1

SMILES | MIC
CCCCCCCC[N+](C)(C)CC(=O)Nc1ccc(C(=O)/C=C/c2ccc(F)cc2)cc1.[Cl-] | 4 µg/mL

Test system: Escherichia coli
Assay: Antibacterial activity against drug-resistant NDM1 producing Escherichia coli clinical isolate 1460 after 16 to 20 hrs by broth microdilution method
Format: functional
Procedure, shortened: as §1

SMILES | MIC
CCCCCCCC[N+](C)(C)CC(=O)Nc1ccc(C(=O)/C=C/c2ccc(F)cc2)cc1.[Cl-] | 8 µg/mL

Test system: Klebsiella pneumoniae
Assay: Antibacterial activity against drug-resistant carbapenemase producing Klebsiella pneumoniae clinical isolate KP-14-1 after 16 to 20 hrs by broth microdilution method
Format: functional
Procedure, shortened: as §1

SMILES | MIC
CCCCCCCC[N+](C)(C)CC(=O)Nc1ccc(C(=O)/C=C/c2ccc(F)cc2)cc1.[Cl-] | 4 µg/mL

Test system: Klebsiella pneumoniae
Assay: Antibacterial activity against drug-resistant carbapenemase producing Klebsiella pneumoniae clinical isolate KP-14-45 after 16 to 20 hrs by broth microdilution method
Format: functional
Procedure, shortened: as §1

SMILES | MIC
CCCCCCCC[N+](C)(C)CC(=O)Nc1ccc(C(=O)/C=C/c2ccc(F)cc2)cc1.[Cl-] | 8 µg/mL

Test system: Staphylococcus aureus
Assay: Antibacterial activity against methicillin-resistant Staphylococcus aureus clinical isolate 1208143 after 16 to 20 hrs by broth microdilution method
Format: functional
Procedure, shortened: as §1

SMILES | MIC
CCCCCCCC[N+](C)(C)CC(=O)Nc1ccc(C(=O)/C=C/c2ccc(F)cc2)cc1.[Cl-] | 2 µg/mL

Test system: Staphylococcus aureus
Assay: Antibacterial activity against methicillin-resistant Staphylococcus aureus clinical isolate 1207007 after 16 to 20 hrs by broth microdilution method
Format: functional
Procedure, shortened: as §1

SMILES | MIC
CCCCCCCC[N+](C)(C)CC(=O)Nc1ccc(C(=O)/C=C/c2ccc(F)cc2)cc1.[Cl-] | 0.5 µg/mL

Test system: Klebsiella pneumoniae
Assay: Antibacterial activity against drug-resistant carbapenemase producing Klebsiella pneumoniae clinical isolate KP-13-55 after 16 to 20 hrs by broth microdilution method
Format: functional
Procedure, shortened: as §1

SMILES | MIC
CCCCCCCC[N+](C)(C)CC(=O)Nc1ccc(C(=O)/C=C/c2ccc(F)cc2)cc1.[Cl-] | 8 µg/mL

Test system: Escherichia coli
Assay: Antibacterial activity against drug-resistant NDM1 producing Escherichia coli clinical isolate Ecl-14-58 after 16 to 20 hrs by broth microdilution method
Format: functional
Procedure, shortened: as §1

SMILES | MIC
CCCCCCCC[N+](C)(C)CC(=O)Nc1ccc(C(=O)/C=C/c2ccc(F)cc2)cc1.[Cl-] | 4 µg/mL

Test system: Klebsiella pneumoniae
Assay: Antibacterial activity against drug-resistant carbapenemase producing Klebsiella pneumoniae clinical isolate KP-14-5 after 16 to 20 hrs by broth microdilution method
Format: functional
Procedure, shortened: as §1

SMILES | MIC
CCCCCCCC[N+](C)(C)CC(=O)Nc1ccc(C(=O)/C=C/c2ccc(F)cc2)cc1.[Cl-] | 4 µg/mL

Test system: Staphylococcus aureus
Assay: Antibacterial activity against methicillin-resistant Staphylococcus aureus clinical isolate 1104060 after 16 to 20 hrs by broth microdilution method
Format: functional
Procedure, shortened: as §1

SMILES | MIC
CCCCCCCC[N+](C)(C)CC(=O)Nc1ccc(C(=O)/C=C/c2ccc(F)cc2)cc1.[Cl-] | 8 µg/mL

Test system: Enterococcus faecalis
Assay: Antibacterial activity against Enterococcus faecalis ATCC 29212 after 16 to 20 hrs by broth microdilution method
Format: functional
Procedure, shortened: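 Broth microdilution per CLSI. Bacteria grown 4-6 h (about 10⁸ CFU/mL), then diluted to about 10⁶ CFU/mL. Medium: Mueller-Hinton broth, except Luria-Bertani broth for E. coli. Compounds in sterile water, twofold series 256-0.5 µg/mL, mixed 1:1 with inoculum, 37 °C for 16-20 h. MIC is the lowest concentration without visible growth. Duplicate wells; experiment repeated at least twice.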

SMILES | MIC
CCCCCCCC[N+](C)(C)CC(=O)Nc1ccc(C(=O)/C=C/c2ccc(F)cc2)cc1.[Cl-] | 2 µg/mL

Test system: Staphylococcus aureus
Assay: Antibacterial activity against methicillin-resistant Staphylococcus aureus clinical isolate 20131012632sau after 16 to 20 hrs by broth microdilution method
Format: functional
Procedure, shortened: as §1

SMILES | MIC
CCCCCCCC[N+](C)(C)CC(=O)Nc1ccc(C(=O)/C=C/c2ccc(F)cc2)cc1.[Cl-] | 2 µg/mL

Test system: Staphylococcus aureus
Assay: Induction of inner membrane permeabilization in Staphylococcus aureus ATCC 29213 at 10 to 20 ug/ml measured every 2 mins for 12 mins by propidium iodide staining-based fluorescence assay
Format: functional, organism-based
Procedure, shortened: as §2

SMILES | Activity
CCCCCCCC[N+](C)(C)CC(=O)Nc1ccc(C(=O)/C=C/c2ccc(F)cc2)cc1.[Cl-] | Active
